The nature of series [1]: Suppression of IL4 receptor alpha expression in IL4 and anti-CD40 antibody sensitized mouse splenocytes. Particulars: Splenocyte.
Series [2] deals with T-cell. As to the kind of experiment: Inhibition of IFN-gamma production in conA and anti-CD3 antibody sensitized BALB/c mouse spleen T lymphocytes. Format: functional, tissue-based.
Series [3] can be described thus: Suppression of CD23 expression in IL4 and anti-CD40 antibody sensitized mouse splenocytes. To be noted: Splenocyte.
The test system of series [4] is Mus musculus. Put plainly: Protection against allergic response in ovalbumin sensitized BALB/c mouse assessed as inhibition of airway hyper-responsiveness at 5 mg/kg, po twice daily. The series is classed as functional, organism-based. Details: dose 5 mg/kg. The procedure, abridged: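 Female BALB/c mice sensitized i.p. with 10 µg OVA in 4 mg alum. At 2 weeks, OVA aerosol (2% in PBS) 20 min on 2 consecutive days with oral dosing twice daily for 3 days. 2 weeks later, OVA aerosol on 4 consecutive days with the same dosing. PBS-nebulized controls. Airway response to rising methacholine measured by whole-body plethysmography 1 day later.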

In series [5] the test system is T-cell. Put plainly: Inhibition of IL13 production in conA and anti-CD3 antibody sensitized BALB/c mouse spleen T lymphocytes. Format: functional, tissue-based.
Another series deals with B-cell. As to the kind of experiment: Inhibition of IgE production in B lymphocytes from BALB/c mouse. The series is classed as functional, cell-based. An outline of the steps: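 B cells isolated from spleens of naive BALB/c mice, cultured 5 days with IL-4 (10 ng/mL) and anti-mouse CD40 antibody (100 ng/mL), with or without drug. IgE in supernatants quantified by ELISA against a standard curve of DNP-specific mouse monoclonal antibody.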

For series [6], the system named is T-cell. As to the kind of experiment: Inhibition of IL4 production in conA and anti-CD3 antibody sensitized BALB/c mouse spleen T lymphocytes. The series is classed as functional, tissue-based.
Series [7] is described as follows: Ex vivo inhibition of IgE production in spleen cells from antigen sensitized BALB/c mouse. The series is classed as functional, cell-based. The procedure, abridged: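 BALB/c mice immunized with DNP-KLH plus alum; spleens taken 2 weeks later and cultured with antigen, with or without drug. Antigen-specific IgE in supernatants quantified by ELISA against a standard curve of DNP-specific mouse monoclonal antibody.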

Series [8] has as its system T-cell. Put plainly: Inhibition of IL5 production in conA and anti-CD3 antibody sensitized BALB/c mouse spleen T lymphocytes. The series is classed as functional, tissue-based.
A short description of series [9]: Suppression of CD23 expression in IL4 and anti-CD40 antibody sensitized CD14-positive human peripheral blood lymphocytes. Particulars: Lymphocyte.
Series [10] relates to Mus musculus. As to the kind of experiment: Oral bioavailability in mouse at 40 mg/kg, po relative to AVP-13358. The series is classed as ADME, organism-based. To be noted: in vivo.

Calls of active or inactive are those of the source. The rule behind the calls is not given here.

In the case of `O=C(Nc1ccccn1)c1ccc2[nH]c(-c3ccc(NC(=O)C45CC6CC(CC(C6)C4)C5)cc3)nc2c1`, the IC50 in [1] is 100 nM; in series [3] it was 40 nM; in the series on T-cell [5], 30 nM; in the series on B-cell it was 8 nM; in the series with T-cell [6], 30 nM; in [7], 3 nM. Further, the IC50 in the series on T-cell [8] is 30 nM; in series [9] it was 20 nM. Also, the outcome in the series with T-cell [2] and in the series with Mus musculus [4] was Active.

Take `CC(=O)OC12CC3CC(C1)CC(C(=O)Nc1ccc(-c4nc5cc(C(=O)Nc6ccccn6)ccc5[nH]4)cc1)(C3)C2`: in the series on Mus musculus [10], the “Relative Bioavailability” value came out at 0.35. The figures for the IC50 (in the series on B-cell; in series [7]) were 5 nM and 1 nM, respectively.

Take `O=C(Nc1ccccn1)c1ccc2[nH]c(-c3ccc(NC(=O)C45C[C@@H]6C[C@H](C4)[C@@H](O)[C@@H](C6)C5)cc3)nc2c1`: the “Relative Bioavailability” value in the series with Mus musculus [10] is less than 0.1. Also, the concentration for half-maximal inhibition (IC50) in the series on B-cell amounted to 8 nM; in series [7] it was 1 nM.

Consider `O=C(Nc1ccccn1)c1ccc2[nH]c(-c3ccc(NC(=O)C45CC6CC(C4)C(=O)C(C6)C5)cc3)nc2c1`, for which the “Relative Bioavailability” value in the series on Mus musculus [10] turned out to be 0.5. The IC50 with B-cell amounted to 40 nM; in series [7], 10 nM.

Regarding `CC(=O)Nc1ccc(-c2nc3cc(C(=O)NC45CC6CC(CC(C6)C4)C5)ccc3[nH]2)cc1`, the “Relative Bioavailability” value with Mus musculus [10] is on record as less than 0.1. The results for the IC50 (with B-cell; in series [7]) were 90 nM and 25 nM, respectively.

For the molecule `O=C(Nc1ccc(-c2nc3cc(C(=O)NC45CC6CC(CC(C6)C4)C5)ccc3[nH]2)cc1)c1ccc(Cl)c(Cl)c1`, the “Relative Bioavailability” value in the series on Mus musculus [10] is on record as less than 0.1. In addition, the IC50 in the series with B-cell was found to be 2 nM; in series [7] it was 0.4 nM.

Turning to `O=C(Nc1ccccn1)c1ccc2[nH]c(-c3ccc(NC(=O)C45C[C@@H]6C[C@H](C4)[C@H](O)[C@@H](C6)C5)cc3)nc2c1`, the “Relative Bioavailability” value in the series on Mus musculus [10] is listed as less than 0.1. Further, the IC50 worked out at 15 nM in the series on B-cell and 1 nM in series [7].

`O=C(NC1CCCCC1)c1ccc2[nH]c(-c3ccc(NC(=O)C45CC6CC(CC(C6)C4)C5)cc3)nc2c1`: in the series on Mus musculus [10], the “Relative Bioavailability” value is less than 0.1. The half-maximal inhibitory concentration (IC50) was found to be 7 nM with B-cell and 2 nM in series [7].

`O=C(NC12CC3CC(CC(C3)C1)C2)c1ccc2[nH]c(-c3ccc(NC(=O)C45CC6CC(CC(C6)C4)C5)cc3)nc2c1`: the “Relative Bioavailability” value in the series with Mus musculus [10] is listed as less than 0.1. For the same molecule, the IC50 in the series on B-cell was 2 nM; in [7], 1 nM.

The term IC50 denotes the midpoint of a concentration-inhibition curve.

For the origin of these results see ChEMBL document CHEMBL1149269, “Novel 2-(substituted phenyl)benzimidazole derivatives with potent activity against IgE, cytokines, and CD23 for the treatment of allergy and asthma” (J Med Chem, 2004).
